Arrestin-AP2 inh: inhibitors of human beta-arrestin and AP2 interaction | FITC-arrestin peptide / GST-AP2 beads, flow cytometry; AP2 beta2 appendage carries R879A mutation | inhibition, % at 10 µM | actives 0.31% (n = 340,000);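 active = inhibition above a set limit, near 3 SD of compounds lacking own fluorescence, cut at about 54% in these data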;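 note: plate controls were DMSO wells for no effect and 5 µM unlabelled arrestin peptide for full effect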
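System: GST-AP2 R879A glutathione beads; medium: PBS, Tween 20 0.05%, BSA 0.1%; reagent: fluorescein-tagged arrestin peptide at 50 nM final; schedule: pre-incubation 12 min, peptide binding 1 h, room temperature; detection: flow cytometry, FL1 (488/535 nm); read-out: inhibition as reduced fluorescein signal on beads, percent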
ADAM10 inh: ADAM10 inhibition, QFRET primary screen. recombinant ADAM10, EDANS/DABCYL FRET peptide cleavage, 3 h. inhibition, % at 7 µM. actives 0.62% (n = 370,000);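 active = inhibition above a per-campaign cutoff equal to the mean of compounds falling between control-based bounds plus 3 SD, cut at about 20% in these data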;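 note: 0% = DMSO wells while the 100% control is not disclosed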
FAS TE block: inhibitors of human fatty acid synthase thioesterase domain; P49327; recombinant FAS-TE, OMFH fluorogenic substrate, fluorescence endpoint; inhibition, % at 15 µM; actives 0.67% (n = 360,000);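 active = compounds whose normalised, plate-corrected inhibition of enzyme fluorescence in the single-dose primary screen is 50% or more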;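 note: 0% = DMSO with enzyme and 100% = substrate without enzyme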
CendR NRP1 mod: NRP-1/CendR interaction modulation. O14786. FAM-RPARPAR peptide binding to NRP-1, fluorescence polarization. inhibition, % at 25 µM. actives 0.85% (n = 360,000). AID 602438;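 active = inhibition or corrected inhibition above about 18%, plus a signal ratio from 0.5 to 1.5, limit read from the data, passing the limit was not always enough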
ADAM17 inh: inhibits human ADAM17; P78536; recombinant ADAM17, EDANS/DABCYL FRET peptide cleavage; inhibition, % at 6.95 µM; actives 0.83% (n = 370,000); AID 720648;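 active = inhibition above the mean of compounds lying between control limits plus 3 SD, set per campaign, cut at about 8.5% in these data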;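 note: 0% = DMSO-only wells as the low control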
CaV13 FRET inh: Primary screen for inhibitors of IQ motif and Ca2+-dependent inactivation inhibitor domain binding in CACNA1D, Förster resonance energy transfer in living cells, …. inhibition, % at 12.3 µM. actives 0.098% (n = 340,000). HEK cells, CFP/YFP FRET ICDI-IQ, plate reader, 10 min; percent FRET-ratio fall versus neutral wells;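 active = mean replicate inhibition of at least 30% and at least 1% of replicates passing that level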;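 note: 0% = median of the neutral control wells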
ADAM10 counter: inhibits human ADAM10 in ADAM17 exosite counter-screen | shares compounds with ADAM17 inh | recombinant ADAM10, EDANS/DABCYL FRET peptide cleavage, 3 h | inhibition, % at 6.95 µM | actives 47% (n = 2,900) | AID 743256;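 active = mean inhibition over the triplicate runs exceeds the activity threshold set in the earlier primary screen, cut at about 20% in these data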;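 note: 0% = DMSO wells and 100% = marimastat wells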
ADAM17 confirm: confirmation of inhibitors of human ADAM17; shares compounds with ADAM17 inh; recombinant ADAM17, EDANS/DABCYL QFRET peptide cleavage; inhibition, % at 6.95 µM; actives 65% (n = 2,900); AID 743257;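 active = mean inhibition across replicates above the hit cutoff set in the primary screen, cut at about 8.5% in these data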;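 note: 0% = DMSO wells and 100% = marimastat wells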
* = called active by the depositor; x = no result given. A selection: hits, their analogues and other compounds. The true share with any hit is near 2.9%.

SMILES | Arrestin-AP2 inh | ADAM10 inh | FAS TE block | CendR NRP1 mod | ADAM17 inh | CaV13 FRET inh | ADAM10 counter | ADAM17 confirm
N=C(N)c1c(O)n(C2CCCCC2)c(=O)n(C2CCCCC2)c1=O | 22 | 17 | 23 | 9 | 9.6* | -6 | 52* | 24*
COc1ccc(Cc2cn(C)c(N)n2)cc1 | x | -11 | x | x | -5 | x | x | x
COC(=O)C1=C(c2ccc(-c3ccccc3)c(F)c2)C[C@@H]2CC[C@H]1N2C(=O)NC1CC1 | -12 | 19 | -2 | 0 | 11* | -8 | 6 | 7
O=C(c1ccccc1F)c1cn(CC(=O)N2CCCC2)c2ccccc12 | -5 | 10 | 0 | 9 | 0 | -2 | x | x
O=c1c(C=NCc2cccs2)c(O)n(C2CCCCC2)c(=O)n1C1CCCCC1 | 3 | 4 | 29 | 12 | 3 | x | x | x
COC(=O)C1=C(c2ccc(Cl)c(C(F)(F)F)c2)C[C@@H]2CC[C@H]1N2C(=O)N1CCC(O)(c2ccc(Cl)cc2)CC1 | -9 | 19 | 17 | 5 | 9.5* | -5 | 16 | 8.8*
CCC(c1nnnn1-c1ccc2c(c1)OCCO2)N1CCC(n2c(=O)[nH]c3ccccc32)CC1 (configuration not stated) | x | 4 | 4 | 5 | 0 | -5 | x | x
COC(=O)C1=C(c2ccc(OCc3ccccc3)cc2)C[C@@H]2CC[C@H]1N2C(=O)NCc1ccc(OC)c(OC)c1 | 3 | 12 | 12 | -6 | 5 | -5 | x | x
CC(C(=O)c1cn(C)c2ccccc12)c1ccccc1 (configuration not stated) | -5 | 15 | 10 | 8 | 11* | -9 | 2 | 4
CC(C)(C)Cc1nnc(NC(=O)COc2ccc(Cl)cc2Cl)o1 | x | -2 | x | x | -5 | x | x | x
C=CCN1C[C@H](C)N(C(c2ccc(C(=O)N(CC)CC)cc2)c2cccc(OC)c2)CC1C (some centres not stated) | x | -4 | x | x | 1 | x | x | x
O=C(c1ccccc1F)c1cn(CC(=O)N2CCOCC2)c2ccccc12 | 4 | -10 | -3 | 0 | 8.6* | -6 | 3 | 3
CC(=O)N1c2ccccc2C(c2ccccc2)=NCC1C(=O)NC1CCCCC1 (configuration not stated) | x | 1 | x | x | -1 | x | x | x
COC(=O)C1=C(c2ccc(OCc3ccccc3)cc2)C[C@@H]2CC[C@H]1N2C(=O)NCc1ccccc1OC | x | 17 | 20 | 6 | 9.7* | -5 | 28* | 14*
COC(=O)C1=C(c2ccccc2OCc2ccccc2)C[C@@H]2CC[C@H]1N2C(=O)NCc1ccc(C(F)(F)F)cc1 | -2 | 9 | 16 | -1 | 3 | -7 | x | x
COC(=O)C1=C(c2ccc(F)cc2OCc2ccccc2)C[C@@H]2CC[C@H]1N2C(=O)NCc1ccc(C(F)(F)F)cc1 | -2 | 17 | 21 | 6 | 11* | -9 | 36* | 21*
O=c1[nH]c2ccccc2n1C1CCN(C(c2ccccc2)c2nnnn2-c2ccc3c(c2)OCCO3)CC1 (configuration not stated) | x | 18 | 40 | -2 | 11* | -5 | 38* | 23*
Cc1cccc(OCC(=O)N2CCN(Cc3ccncc3)CC2)c1 | 20 | 5 | -10 | 6 | 11* | x | -8 | 0
CCOC(=O)[C@@H]1[C@H]2COc3ccc(Br)cc3[C@H]2N2C(=O)N(c3cccc(C)c3)C(=O)[C@]12C | -5 | 23* | 33 | 2 | 9.3* | -6 | 30* | 19*
N#Cc1ccc(NC(=S)N2Cc3cc(Br)ccc3-n3nncc3C2)cc1 | x | 1 | x | x | 5 | -3 | x | x

Source: PubChem BioAssay
